Source: PubChem
Compounds with a hit are over-represented: about 1.5% of the library has one in this group of screens.
ZTA counter = counter-screen for EBNA-1 inhibitors: inhibitors of Epstein-Barr virus ZTA; P03206; ZTA-DNA binding, fluorescence polarization; inhibition, % at 11 µM; hit rate 0.15% among 320,000; AID 2234; in the data active = inhibition above about 33%
Target sequence (P03206 whole entry, looked up): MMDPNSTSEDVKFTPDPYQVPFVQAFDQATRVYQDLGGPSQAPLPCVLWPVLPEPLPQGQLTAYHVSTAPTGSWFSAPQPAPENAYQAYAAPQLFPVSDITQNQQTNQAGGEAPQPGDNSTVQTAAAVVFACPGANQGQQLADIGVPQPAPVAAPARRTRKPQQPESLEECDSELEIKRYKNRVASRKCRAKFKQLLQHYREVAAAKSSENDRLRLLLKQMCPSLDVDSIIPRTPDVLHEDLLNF
LANA-H2A inh = blockers of LANA interaction with H2A/H2B – biochemical, FP readout, HTS, primary screen; hit rate 0.6% among 320,000; inhibition, % (test concentration not listed); Protein LANA1 (Human herpesvirus 8 type P (isolate GK18)), Q9QR71; cell-free LANA-H2A/H2B peptide, fluorescence polarization; AID 2629, 2010; in the data active = inhibition mostly above about 10%, no sharp cut-off; inactive = mostly below about 6.7%
HNF4A DNA FP = change in binding of human HNF4A to DNA, primary screen, biochemical, fluorescence polarization, FITC-DNA. Hepatocyte nuclear factor 4-alpha (Homo sapiens), P41235. 1 h. activity change, % at 10 µM. hit rate 0.3% among 360,000. AID 1224865, 2016; in the data active = activity change above about 30%, passing the limit was not always enough
EBNA-1 inh = EBNA-1 DNA-binding inhibitors, primary screen, biochemical, fluorescence polarization. hit rate 0.34% among 300,000. AID 1950, 2009. inhibition, % at 14.8 µM; in the data active = inhibition above about 28%
CSN deneddyl inh = inhibitors of CSN-mediated cullin deneddylation, primary screen, biochemical, fluorescence polarization, uHTS | COP9 signalosome complex subunit 5 (Homo sapiens), Q92905 | Purified CSN, SCF-Nedd8-OG deneddylation | inhibition, % at 12.5 µM | hit rate 0.38% among 360,000 | AID 651999, 2013;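 active = pattern-corrected inhibition above about 35%, with an unprinted fluorescence ratio check between 0.5 and 1.5, limit read from the data, passing the limit was not always enough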;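 also: 0% = enzyme with substrate and 100% = substrate without enzyme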
Target sequence (Q92905 whole entry, looked up, one chain of several): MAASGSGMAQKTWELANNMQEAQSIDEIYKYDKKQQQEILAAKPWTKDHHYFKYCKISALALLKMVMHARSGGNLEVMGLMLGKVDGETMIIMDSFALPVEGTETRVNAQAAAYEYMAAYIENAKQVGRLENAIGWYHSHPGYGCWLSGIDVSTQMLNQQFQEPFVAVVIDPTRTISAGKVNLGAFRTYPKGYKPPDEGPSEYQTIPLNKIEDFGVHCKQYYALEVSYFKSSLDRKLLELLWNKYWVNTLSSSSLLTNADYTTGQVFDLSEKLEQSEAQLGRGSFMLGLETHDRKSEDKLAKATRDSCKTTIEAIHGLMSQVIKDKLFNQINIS
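Test system: Human Csn5 produced in HEK293T cells | Compound: 12.5 µM single point | Times: 90 min, room temperature | Signal: Fluorescence polarization readout | Read-out basis: % inhibition of substrate cleavage by Csn5 | Controls: no-enzyme wells high, enzyme-with-substrate wells low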
Bfl-1 A1 inh = caspase 3/7 activation in MEF A1-2A-BIM cells, primary screen, A1 inhibitor project, cell-based, luminescence, HTS | Caspase-Glo 3/7 luminescence, 3 h; percent of clofoctol response, vehicle zero | caspase activation, % (no concentration beside the values) | hit rate 0.066% among 330,000 | AID 2462, 2010;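 active = over half of replicate activation scores above 10%, or exactly half above 10 with the replicate mean above 10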
* hit, by the source's call; . = no result given; + = active, no number; ! = repeats disagree.

SMILES	ZTA counter	LANA-H2A inh	HNF4A DNA FP	EBNA-1 inh	CSN deneddyl inh	Bfl-1 A1 inh
Cc1cccc(C)c1NC(=O)CNC(=O)c1cn(-c2ccccc2)nc1-c1ccccc1	-12.8	-6.6	-1.6	-4.5	-0.8	-0.3
O=C(OCc1cn([C@H]2C[C@H](c3ccc(Cl)cc3)N(C(=O)C3CCCCC3)C[C@@H]2O)nn1)c1ccccc1	.	.	3.4	.	3.2	.
O=C([C@H](Cc1ccc(O)cc1)n1cc(CCO)nn1)N1CCNCC1	7.8	-0.9	0.5	-5.1	0.1	0.4
CNC(=O)c1nnsc1S(=O)(=O)c1ccc(Cl)cc1	.	.	0.3	.	-11.3	.
COc1ccc(OCCOc2ccc(/C=C3\C(=N)N4N=C(C)SC4=NC3=O)cc2)cc1	8.8	-2.6	-10.4	.	45.5*	-1.2
COc1ccc(C2C=C(c3cccs3)Nc3nc(CCCO)nn32)cc1 (stereo not drawn)	1.8	74.4*	.	-6.2	.	-0.8
Cc1cccc(Oc2ccccc2NC(=O)C2=COCCO2)c1	16.6	+	-0.7	.	-1.2	-0.6
CCN(CCn1cccn1)C(=O)c1cc(COc2cc(C)ccc2C)on1	.	36.5*	-1.1	.	3.4	1.7
C=CCOc1nc2c(c(=O)n(C)c(=O)n2C)n1Cc1ccccc1	-4.8	1.5	4.0	-0.3	-4.4	0.2
COCCn1c(SCC(=O)Nc2ccccc2F)nc2c([nH]c3ccccc32)c1=O	15.5	0.2	-0.1	0.0	4.5	0.5
Cc1ccc(Sc2ncccc2N)cc1	-14.6	37.4*	0.1	-14.4	1.3	-0.2
Cc1ccccc1S(=O)(=O)N1[C@@H](c2ccc(Cl)cc2)C(C(=O)O)=CC[C@H]1c1ccc(Cl)cc1	.	60.0*	-7.0	.	6.3	0.8
Cc1cccc(-c2cc3c(N=O)c4ccccc4c-3n[nH]2)c1	-6.2	-2.4	-1.0	29.7*	3.7	-14.9
c1cc2c3c(cccc3c1)NC1(CCCCC1)N2	-12.0	-3.3	44.2*	-0.5	2.5	1.1
COc1ccc(CNc2ccc(C)c(C)c2)cc1	8.6	-1.1	-1.4	-0.2	-1.1	-0.2
Cc1cc(=O)oc2cc(NC(=O)Cc3ccccc3[N+](=O)[O-])ccc12	11.4	-1.7	-3.0	7.1	3.8	-0.1
CCCCOC(=O)COc1ccc(Cl)cc1Cl	-5.0	13.9*	3.3	.	-3.4	0.7
O=C(CCC(=O)N1CCN(c2ccccc2F)CC1)N1CCN(c2ccccc2)CC1	-9.1	-3.0	2.1	2.0	-0.8	9.4*
CC1=CC(=C(C#N)C#N)c2ccccc2N1C	5.9	46.2*	-5.7	6.5	-4.6	0.0
CC(C)CN(CC(C)C)C1=N/C(=C\c2ccco2)C(=O)N1c1ccccc1	-17.8	0.8	1.1	-13.6	38.5*	-0.4
CCOC(=O)C1(C)CCCN(C(=O)c2cc(F)ccc2C)C1 (stereo not drawn)	.	.	-2.8	.	2.6	.
COc1ccc2cc(C(=O)Nc3ccc(O)cc3)sc(=O)c2c1OC	11.7	1.8	-1.6	9.6	-3.1	-0.4
Cc1ccc(S(=O)(=O)NCC(=O)N2CCN(S(=O)(=O)c3ccc(Cl)cc3)CC2)cc1C	-11.9	-0.4	0.9	-3.3	-0.4	0.5
O=C(NN1C(=O)/C(=C/c2cccs2)SC1=S)c1cccnc1	17.4	-3.8	3.7	5.2	3.0	-0.5
COC(=O)CCCC1=CC2=C(c3ccccc3)C(=O)C(C)(OC(=O)C3CCCC3)C(=O)C2=CN1C1CC1 (stereo not drawn)	11.1	58.8*	-4.6	9.3	1.4	0.9
SMILES	ZTA counter	LANA-H2A inh	HNF4A DNA FP	EBNA-1 inh	CSN deneddyl inh	Bfl-1 A1 inh
CCCCCCCCC(=O)c1c(OC)oc(C=O)cc1=O	.	.	91.9	.	68.2*	.
CC(=O)Oc1ccccc1-c1nc(C)nc(N(C)C(C)=O)n1	1.6	43.9*	-0.1	-0.4	4.0	0.1
CC1=C/C(=C\C=C(C#N)C#N)N(C)c2ccccc21	20.5	-7.6	71.3*	2.5	32.1	-0.2
O=C(O)c1cc([N+](=O)[O-])c(NCCC2=CCCCC2)c([N+](=O)[O-])c1	8.5	3.5	2.8	-3.5	1.4	1.8
COC(=O)c1cc(NC(=O)c2ccc([N+](=O)[O-])cc2)c(=O)oc1C	-9.9	13.1*	-3.4	1.1	4.9	-0.8
CC(=O)Nc1ccc(S(=O)(=O)NCc2nc(-c3ccc(C)cc3)no2)cc1	9.1	-3.6	-2.7	-4.1	-0.6	1.5
COc1cc(NC(=O)COc2ccccc2)c(OC)cc1NC(C)=O	19.7	14.3*	0.0	4.8	-2.0	0.9
CCCC(=O)N1CCC1(C)C(=O)Nc1ncc(C(=O)OC)s1 (stereo not drawn)	.	.	1.1	.	-0.6	.
O=c1c(/C=C(\O)c2ccccc2)nc2ccccc2n1-c1ccccc1	14.7	10.1	45.7*	-1.1	19.1	-0.1
COC(=O)CCCC1=CC2=C(c3ccccc3)C(=O)C(C)(OC(=O)C3CCCC3)C(=O)C2=CN1c1ccccc1 (stereo not drawn)	6.0	-1.8	0.9	8.7	0.0	-0.9
O=[N+]([O-])c1ccc(C=CC=Cc2ccccc2)cc1	.	.	26.0	.	36.5*	.
C/C(Cn1cnc([N+](=O)[O-])n1)=N/NC(=O)COc1c(Cl)cc(Cl)cc1Cl	-0.9	6.3	-3.4	14.4	-7.2	0.2
Cc1ccc(Cn2ccc(NC(=O)c3cc(-c4ccccc4)on3)n2)cc1	-12.2	-1.8	-2.6	0.8	3.9	-0.1
O=C(/C=C/Nc1ccc(Br)cn1)c1cccc(OC(F)F)c1	-0.7	.	-0.1	.	0.9	-2.0
CN(CCO)c1ccc(C=NNc2ccc([N+](=O)[O-])cc2S(=O)(=O)Nc2ccccc2C(=O)O)cc1	.	-1.1	47.2*	.	23.5	-1.6
Cc1ccc(C2=NN(C(=O)CN3CCN(C4CCS(=O)(=O)C4)CC3)C(c3ccco3)C2)cc1 (stereo not drawn)	-11.5	-4.0	5.6	.	-1.0	-0.1
O=C1c2ccccc2C(c2nnnn2Cc2ccccc2)N1Cc1cccnc1 (stereo not drawn)	.	.	1.4	.	0.6	.
COc1cccc(/C=C2/Oc3ccccc3N(CC(=O)NCC3CCCO3)C2=O)c1 (stereo not drawn)	1.4	-4.6	2.5	2.4	2.6	1.5
